Data on one compound can be found in paper PMC3129977 (ACS chemical neuroscience, 2011).

For assay [1], the target named is T1, aggregated Aβ42 peptides (Homo sapiens, UniProt P05067). Nature of the assay: Fluorescence studies with aggregated Aβ peptides. In kind it is binding.
Assay [2] concerns the target Aβ plaques in brain sections from an AD patient (Homo sapiens, UniProt P05067). Briefly: Staining of frozen human brain tissue sections. Conditions: 60 μM probe in PBS, 30 min. In short, it runs like this: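 Frozen AD brain sections were dried for 1 h, passed through 100%, 95% and 70% ethanol (5 min each), rinsed in water, and equilibrated 15 min in PBS. Probe was diluted 1:50 from 3 mM PBS stock to 60 μM final and applied for 30 min at room temperature. Sections were PBS-washed, coverslipped and imaged by epifluorescence. Plaque/background intensity was normalized to a reference probe, as mean ± SD, n = 10 measurements per probe.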

Assay [3] concerns the target T1, aggregated Aβ42 peptides. Conditions: earlier report; cited from earlier work.
[4] abbreviates: free probe 4 μM, 5% DMSO in nanopure water, before mixing with aggregated Aβ42.
The mark [5] stands for this setting: probe 4 μM after mixing with aggregated Aβ42 (5 μM).

T1 sequence (P05067 672-713 limits assumed): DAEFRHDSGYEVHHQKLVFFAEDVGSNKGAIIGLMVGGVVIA
Sequence of Aβ plaques in brain sections from an AD patient (P05067 672-711 limits assumed): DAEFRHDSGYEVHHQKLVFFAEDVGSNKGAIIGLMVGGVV

Regarding `COCCOCCOCCOC(=O)/C(C#N)=C/c1ccc2cc(N3CCCCC3)ccc2c1` [Compound 6], at aggregated Aβ42 peptides [1] (setting [4]), the Em. max before came out at 590 nm and the Exc. max before is recorded as 415 nm. Further, on aggregated Aβ42 peptides [1] (setting [5]), the Em. max after was 545 nm and the Exc. max after is 410 nm. The “Fold increase in emission intensity upon association with aggregated Aβ42” value at aggregated Aβ42 peptides [1] (probe 4 μM, aggregated Aβ42 5 μM) came to 7.7 fold. Moreover, in assay [2], the “Fluorescence contrast between plaques and surrounding tissue” value was “weaker observed contrast”; the “Staining of Aβ plaques” value is recorded as “stained”. For the same compound, the “Fluorescence change upon binding to Aβ fibrils” value at aggregated Aβ42 peptides [3] is on record as “large increase in fluorescence intensity”.
